# Assay results taken from ChEMBL document CHEMBL5724801, “EUbOPEN Chemogenomics Library - Multiplex” (2024).
# “And” between values parts separate entries of the source, which are not always exact repeats. Equal entries are not always repeated.
# System: Fibroblast
# Experiment: Multiplex assay against human fibroblast
# Assay type: toxicity, cell-based
# How it was run: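 Live cells carried four stains from seeding: Hoechst33342, BioTracker Green Microtubule Cytoskeleton Dye, MitoTracker Red and Annexin V Alexa Fluor 680. They were imaged on a CQ1 microscope at 37°C and 5% CO2 after compound addition. Using CellPathfinder machine-learning gating, cells were split into Hoechst high-intensity objects or normal cells, normal cells into healthy, pyknosed or fragmented nuclei, and pyknosed cells into mitotic or apoptotic; tubulin, mitochondrial-mass and membrane-permeability phenotypes are per cents of healthy-nucleus cells.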
# [1] = 12 h, 1 µM, compound concentration 1 uM
# [2] = 12 h, 10 µM, compound concentration 10 uM
# [3] = 24 h, 1 µM, compound concentration 1 uM
# [4] = 24 h, 10 µM, compound concentration 10 uM
# [5] = 48 h, 1 µM, compound concentration 1 uM
# [6] = 48 h, 10 µM, compound concentration 10 uM
structure (smiles),measurement,setting,value
O=C(NCCO)c1cccc(-c2cc(Nc3ccc(OC(F)(F)F)cc3)ncn2)c1,Population Apoptotic (%),[1],46% and 38%
same,Population Fragmented Nuclei (%),[1],16% and 29%
same,Population Healthy Nuclei (%),[1],60% and 46%
same,Population Hoechst High Intensity Objects (%),[1],3% and 4%
same,Population Membrane Permeable-Phenotype (%),[1],1% and 10%
same,Population Mitochondria Different-Phenotype (%),[1],6% and 8%
same,Population Mitotic Cells (%),[1],53% and 61%
same,Population Normal (%),[1],96% and 95%
same,Population Pyknosed Nuclei (%),[1],24% and 23%
same,Population Tubulin-Different-Phenotype (%),[1],33% and 46%
same,Total Cell Count,[1],130 and 149
same,Population Apoptotic (%),[2],37% and 40%
same,Population Fragmented Nuclei (%),[2],17% and 22%
same,Population Healthy Nuclei (%),[2],59% and 36%
same,Population Hoechst High Intensity Objects (%),[2],5% and 10%
same,Population Membrane Permeable-Phenotype (%),[2],0% and 11%
same,Population Mitochondria Different-Phenotype (%),[2],13% and 11%
same,Population Mitotic Cells (%),[2],62% and 59%
same,Population Normal (%),[2],94% and 89%
same,Population Pyknosed Nuclei (%),[2],22% and 40%
same,Population Tubulin-Different-Phenotype (%),[2],54% and 79%
same,Total Cell Count,[2],185 and 192
same,Population Apoptotic (%),[3],56% and 52%
same,Population Fragmented Nuclei (%),[3],16% and 24%
same,Population Healthy Nuclei (%),[3],60% and 50%
same,Population Hoechst High Intensity Objects (%),[3],1% and 2%
same,Population Membrane Permeable-Phenotype (%),[3],2% and 5%
same,Population Mitochondria Different-Phenotype (%),[3],4% and 5%
same,Population Mitotic Cells (%),[3],43% and 47%
same,Population Normal (%),[3],98% and 97%
same,Population Pyknosed Nuclei (%),[3],22% and 25%
same,Population Tubulin-Different-Phenotype (%),[3],33% and 42%
same,Total Cell Count,[3],135 and 139
same,Population Apoptotic (%),[4],50% and 41%
same,Population Fragmented Nuclei (%),[4],14% and 30%
same,Population Healthy Nuclei (%),[4],61% and 36%
same,Population Hoechst High Intensity Objects (%),[4],11% and 7%
same,Population Membrane Permeable-Phenotype (%),[4],1% and 10%
same,Population Mitochondria Different-Phenotype (%),[4],21% and 25%
same,Population Mitotic Cells (%),[4],50% and 58%
same,Population Normal (%),[4],88% and 92%
same,Population Pyknosed Nuclei (%),[4],24% and 32%
same,Population Tubulin-Different-Phenotype (%),[4],53% and 84%
same,Total Cell Count,[4],175 and 187
same,Population Apoptotic (%),[5],82% and 45%
same,Population Fragmented Nuclei (%),[5],21% and 31%
same,Population Healthy Nuclei (%),[5],65% and 53%
same,Population Hoechst High Intensity Objects (%),[5],1%
same,Population Membrane Permeable-Phenotype (%),[5],3% and 6%
same,Population Mitochondria Different-Phenotype (%),[5],1% and 4%
same,Population Normal (%),[5],98%
same,Population Pyknosed Nuclei (%),[5],13% and 14%
same,Population Tubulin-Different-Phenotype (%),[5],28% and 38%
same,Total Cell Count,[5],130 and 156
same,Population Apoptotic (%),[6],70% and 76%
same,Population Fragmented Nuclei (%),[6],35% and 40%
same,Population Healthy Nuclei (%),[6],51% and 47%
same,Population Hoechst High Intensity Objects (%),[6],13% and 6%
same,Population Membrane Permeable-Phenotype (%),[6],0% and 13%
same,Population Mitochondria Different-Phenotype (%),[6],26% and 19%
same,Population Mitotic Cells (%),[6],30% and 23%
same,Population Normal (%),[6],86% and 93%
same,Population Pyknosed Nuclei (%),[6],13% and 11%
same,Population Tubulin-Different-Phenotype (%),[6],64% and 86%
same,Total Cell Count,[6],170 and 198
O=C1COc2nccc(-c3ccccc3F)c2CN1Cc1cc(C(F)(F)F)cc(C(F)(F)F)c1,Population Apoptotic (%),[1],38% and 29%
same,Population Fragmented Nuclei (%),[1],12% and 17%
same,Population Healthy Nuclei (%),[1],74% and 62%
same,Population Hoechst High Intensity Objects (%),[1],2% and 0%
same,Population Membrane Permeable-Phenotype (%),[1],1%
same,Population Mitochondria Different-Phenotype (%),[1],7% and 5%
same,Population Mitotic Cells (%),[1],61% and 70%
same,Population Normal (%),[1],97% and 99%
same,Population Pyknosed Nuclei (%),[1],13% and 20%
same,Population Tubulin-Different-Phenotype (%),[1],27% and 32%
same,Total Cell Count,[1],195 and 135
same,Population Apoptotic (%),[2],54% and 37%
same,Population Fragmented Nuclei (%),[2],15% and 24%
same,Population Healthy Nuclei (%),[2],69% and 51%
same,Population Hoechst High Intensity Objects (%),[2],5% and 8%
same,Population Membrane Permeable-Phenotype (%),[2],0% and 4%
same,Population Mitochondria Different-Phenotype (%),[2],10% and 12%
same,Population Mitotic Cells (%),[2],45% and 62%
same,Population Normal (%),[2],94% and 91%
same,Population Pyknosed Nuclei (%),[2],14% and 23%
same,Population Tubulin-Different-Phenotype (%),[2],66% and 50%
same,Total Cell Count,[2],161 and 132
same,Population Apoptotic (%),[3],53% and 34%
same,Population Fragmented Nuclei (%),[3],11% and 20%
same,Population Healthy Nuclei (%),[3],74% and 58%
same,Population Hoechst High Intensity Objects (%),[3],3% and 2%
same,Population Membrane Permeable-Phenotype (%),[3],0% and 2%
same,Population Mitochondria Different-Phenotype (%),[3],6% and 3%
same,Population Mitotic Cells (%),[3],46% and 65%
same,Population Normal (%),[3],96% and 97%
same,Population Pyknosed Nuclei (%),[3],14% and 20%
same,Population Tubulin-Different-Phenotype (%),[3],23% and 39%
same,Total Cell Count,[3],203 and 142
same,Population Apoptotic (%),[4],66% and 55%
same,Population Fragmented Nuclei (%),[4],18% and 26%
same,Population Healthy Nuclei (%),[4],71% and 56%
same,Population Hoechst High Intensity Objects (%),[4],3% and 6%
same,Population Membrane Permeable-Phenotype (%),[4],0% and 7%
same,Population Mitochondria Different-Phenotype (%),[4],11% and 5%
same,Population Mitotic Cells (%),[4],33% and 45%
same,Population Normal (%),[4],96% and 93%
same,Population Pyknosed Nuclei (%),[4],9% and 16%
same,Population Tubulin-Different-Phenotype (%),[4],57% and 61%
same,Total Cell Count,[4],162 and 129
same,Population Apoptotic (%),[5],75% and 31%
same,Population Fragmented Nuclei (%),[5],16% and 29%
same,Population Healthy Nuclei (%),[5],75% and 55%
same,Population Hoechst High Intensity Objects (%),[5],5% and 6%
same,Population Membrane Permeable-Phenotype (%),[5],0% and 1%
same,Population Mitochondria Different-Phenotype (%),[5],4% and 1%
same,Population Mitotic Cells (%),[5],25% and 68%
same,Population Normal (%),[5],94% and 93%
same,Population Pyknosed Nuclei (%),[5],8% and 14%
same,Population Tubulin-Different-Phenotype (%),[5],28% and 25%
same,Total Cell Count,[5],210 and 143
same,Population Apoptotic (%),[6],72% and 60%
same,Population Fragmented Nuclei (%),[6],20% and 39%
same,Population Healthy Nuclei (%),[6],72% and 49%
same,Population Hoechst High Intensity Objects (%),[6],2% and 5%
same,Population Membrane Permeable-Phenotype (%),[6],0% and 1%
same,Population Mitochondria Different-Phenotype (%),[6],14% and 8%
same,Population Mitotic Cells (%),[6],27% and 40%
same,Population Normal (%),[6],97% and 94%
same,Population Pyknosed Nuclei (%),[6],6% and 11%
same,Population Tubulin-Different-Phenotype (%),[6],62% and 47%
same,Total Cell Count,[6],172 and 144
